Calls of active or inactive are those of the source.
Tests used:
[1] = system: Umbilical cord derived endothelial colony forming cell; assay: Activation of WNT pro-angiogenic pathway in human umbilical cord derived endothelial colony forming cells by measuring TCF7L1 level in presence of panobinostat by qRT-PCR analysis; assay type: cell-based; details: filed as activator
[2] = system: Umbilical cord derived endothelial colony forming cell; assay: Activation of WNT pro-angiogenic pathway in human umbilical cord derived endothelial colony forming cells by measuring JAG1 level in presence of panobinostat by qRT-PCR analysis; assay type: cell-based; details: filed as activator
[3] = system: Umbilical cord derived endothelial colony forming cell; assay: Activation of WNT pro-angiogenic pathway in human umbilical cord derived endothelial colony forming cells by measuring MML1 level in presence of panobinostat by qRT-PCR analysis; assay type: cell-based; details: filed as activator
[4] = system: Umbilical cord derived endothelial colony forming cell; assay: Activation of WNT pro-angiogenic pathway in human umbilical cord derived endothelial colony forming cells by measuring EGR1 level in presence of panobinostat by qRT-PCR analysis; assay type: cell-based; details: filed as activator
HUVEC [5] = assay: Downregulation of DKK1 in human umbilical cord derived endothelial colony forming cells by qRT-PCR analysis; assay type: functional, cell-based
HUVEC [6] = assay: Downregulation of SEMA3A in human umbilical cord derived endothelial colony forming cells by qRT-PCR analysis; assay type: functional, cell-based
HUVEC [7] = assay: Effect on pro-angiogenic property in human umbilical cord derived endothelial colony forming cells assessed as increase in VEGFR1 protein level by Western blotting analysis; assay type: functional, cell-based
HUVEC [8] = assay: Effect on pro-angiogenic property in human umbilical cord derived endothelial colony forming cells assessed as increase in VEGFR2 protein phosphorylation by Western blotting analysis; assay type: functional, cell-based
HUVEC [9] = assay: Effect on pro-angiogenic property in human umbilical cord derived endothelial colony forming cells assessed as increase in intracellular NOTCH protein phosphorylation by Western blotting analysis; assay type: functional, cell-based
HUVEC [10] = assay: Effect on pro-angiogenic property in human umbilical cord derived endothelial colony forming cells assessed as increase in intracellular CXCR4 protein phosphorylation by Western blotting analysis; assay type: functional, cell-based
HUVEC [11] = assay: Effect on pro-angiogenic property in human umbilical cord derived endothelial colony forming cells assessed as increase in AKT protein phosphorylation by Western blotting analysis; assay type: functional, cell-based
HUVEC [12] = assay: Effect on pro-angiogenic property in human umbilical cord derived endothelial colony forming cells assessed as increase in ERK1 protein phosphorylation by Western blotting analysis; assay type: functional, cell-based
HUVEC [13] = assay: Effect on pro-angiogenic property in human umbilical cord derived endothelial colony forming cells assessed as increase in ERK2 protein phosphorylation by Western blotting analysis; assay type: functional, cell-based
HUVEC [14] = assay: Effect on pro-angiogenic property in human umbilical cord derived endothelial colony forming cells assessed as increase in VEGFR2 protein level by Western blotting analysis; assay type: functional, cell-based
HUVEC [15] = assay: Effect on pro-angiogenic property in human umbilical cord derived endothelial colony forming cells assessed as increase in FZD7 level in presence of panobinostat by qRT-PCR analysis; assay type: functional, cell-based
HUVEC [16] = assay: Effect on pro-angiogenic property in human umbilical cord derived endothelial colony forming cells assessed as increase in KDR level in presence of panobinostat by qRT-PCR analysis; assay type: functional, cell-based
HUVEC [17] = assay: Effect on pro-angiogenic property in human umbilical cord derived endothelial colony forming cells assessed as increase in DLL4 level in presence of panobinostat by qRT-PCR analysis; assay type: functional, cell-based
HUVEC [18] = assay: Effect on pro-angiogenic property in human umbilical cord derived endothelial colony forming cells assessed as increase in HEY2 level in presence of panobinostat by qRT-PCR analysis; assay type: functional, cell-based
HUVEC [19] = assay: Effect on pro-angiogenic property in human umbilical cord derived endothelial colony forming cells assessed as increase in CXCR4 level by qRT-PCR analysis; assay type: functional, cell-based
HUVEC [20] = assay: Effect on pro-angiogenic property in human umbilical cord derived endothelial colony forming cells assessed as increase in CXCL12 level by qRT-PCR analysis; assay type: functional, cell-based
HUVEC [21] = assay: Effect on pro-angiogenic property in human umbilical cord derived endothelial colony forming cells assessed as increase in ANGPT2 level by qRT-PCR analysis; assay type: functional, cell-based
HUVEC [22] = assay: Effect on human umbilical cord derived endothelial colony forming cells assessed as decrease in H3K27me3 level by ChIP-qPCR analysis; assay type: functional, cell-based
HUVEC [23] = assay: Effect on human umbilical cord derived endothelial colony forming cells assessed as reversal of increase in H3K4me3 level in presence of panobinostat measured after 24 hrs of drug removal by qRT-PCR analysis; assay type: functional, cell-based
HUVEC [24] = assay: Effect on human umbilical cord derived endothelial colony forming cells assessed as reversal of decrease in H3 acetylation level in presence of panobinostat measured after 24 hrs of drug removal by qRT-PCR analysis; assay type: functional, cell-based
Mus musculus [25] = assay: Activation of vasculogenesis in NOD/SCID immunodeficient mouse xenografted with drug pretreated human umbilical cord derived endothelial colony forming cells assessed as increase in formation of micro-capillaries in presence of panobinostat by H and E staining analysis; assay type: functional, organism-based
Method in brief: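 ECFCs (4 × 10^6 cells/mL), drug cocktail-pretreated or not, mixed into 1.5 mg/mL type I collagen gels, polymerized 30 min at 37°C, held 18 hr in drug-free medium, implanted into flanks of 6–12-week-old NOD/SCID mice. Explants harvested at 3 weeks; H&E and anti-human CD31 staining; closed hCD31+ capillaries counted per area, n = 6 mice per group, ±SEM.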

Mus musculus [26] = species: Mus musculus; assay: Effect on restoration of blood flow in athymic nude CD1 hindlimb ischemia mouse model in presence of panobinostat for 28 days by laser doppler perfusion imaging analysis; assay type: functional, organism-based; details: time 28.0 day
Method in brief: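 Left femoral artery ligated in 8-week-old female athymic nude CD1 mice; 5 × 10^5 ECFCs pretreated with the combination or vehicle, in 50 μL PBS, given as two intramuscular injections into adductor muscle after skin closure. Perfusion measured by laser Doppler pre-op, day 0 and later days; ischemic/non-ischemic ratio, n = 7–8 mice to day 14, 3–4 to day 28.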

Mus musculus [27] = assay: In vivo upregulation of pro-angiogneic pathway in athymic nude CD1 hindlimb ischemia mouse model in presence of panobinostat treated for 28 days; assay type: functional, organism-based; details: time 28.0 day
HUVEC [28] = assay: Effect on human umbilical cord derived endothelial colony forming cells assessed as decrease in H3 acetylation level in presence of panobinostat measured after removal of drug

Measured: Activity

CCCc1cc(C)[nH]c(=O)c1CNC(=O)c1cc(-c2ccnc(N3CCN(C)CC3)c2)cc2c1cnn2C(C)C
active: all assays above
